# Hits are enriched below; roughly 4% of the tested compounds scored in any of these assays.
# TAAR1 antagonist: human TAAR1 antagonism. Q96RJ0. CHO RD-HGA16 TAAR1, Fluo-8 calcium fluorescence, antagonist. inhibition, % at 3 µM. 360,000 compounds, 1.5% hits. AID 624466;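 active means inhibition above a per-plate cutoff, the mean inhibition of test compounds on that plate plus 3 SD, cut at about 49% in these data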;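 further: 0% = DMSO plus EC80 beta-PEA response and 100% = DMSO alone without agonist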
# Target sequence (Q96RJ0 whole entry, looked up): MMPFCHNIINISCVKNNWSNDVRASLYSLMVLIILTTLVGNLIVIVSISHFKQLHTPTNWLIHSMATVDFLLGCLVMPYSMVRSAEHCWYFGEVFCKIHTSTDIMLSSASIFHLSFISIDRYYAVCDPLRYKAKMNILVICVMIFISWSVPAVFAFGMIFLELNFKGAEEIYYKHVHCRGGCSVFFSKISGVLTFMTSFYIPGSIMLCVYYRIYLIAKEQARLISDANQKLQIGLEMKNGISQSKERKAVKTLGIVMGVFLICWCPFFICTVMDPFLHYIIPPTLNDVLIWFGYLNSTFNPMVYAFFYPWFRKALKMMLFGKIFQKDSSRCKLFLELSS
#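 Test system: RD-HGA16 CHO cells with stable hTAAR1 and Gα16 / Probe or stimulus: EC80 β-phenethylamine stimulus / Times: seeding 17-24 h prior, 75-min 37 °C, 30-min RT dye loading / Detection: Fluo-8 calcium-sensitive fluorescence / Read-out basis: % inhibition scaled between DMSO and EC80 PEA controls / Repeats: singlicate, one well per test compound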
# OX1R antag-1: human HCRTR1 antagonism; O43613; CHO/OX1R cells, Fluo-8 calcium fluorescence, orexin A; inhibition, % at 5 µM; 330,000 compounds, 0.43% hits;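 active means inhibition above its plate's threshold, mean inhibition of all tested compounds on the plate plus 3 SD, cut at about 37% in these data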;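 further: 0% = orexin A challenge wells and 100% = SB-334867-A antagonist wells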
# Target sequence (O43613 whole entry, looked up): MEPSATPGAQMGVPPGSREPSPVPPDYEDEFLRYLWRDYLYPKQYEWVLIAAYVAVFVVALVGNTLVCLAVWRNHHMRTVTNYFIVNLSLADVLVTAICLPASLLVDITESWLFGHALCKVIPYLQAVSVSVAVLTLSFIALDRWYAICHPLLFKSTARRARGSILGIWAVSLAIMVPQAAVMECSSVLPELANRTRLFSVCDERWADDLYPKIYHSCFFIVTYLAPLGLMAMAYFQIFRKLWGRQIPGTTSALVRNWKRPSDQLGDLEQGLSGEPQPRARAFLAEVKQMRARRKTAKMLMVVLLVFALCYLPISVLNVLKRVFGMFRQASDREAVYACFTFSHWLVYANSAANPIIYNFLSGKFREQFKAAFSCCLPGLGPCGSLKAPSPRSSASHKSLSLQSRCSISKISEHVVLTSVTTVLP
# TAAR1 ag: human TAAR1 agonism; CHO RD-HGA16 TAAR1, Fluo-8 calcium fluorescence; vehicle wells 0%, saturating PEA agonist 100%; activation, % at 3 µM; 360,000 compounds, 0.99% hits; AID 624467;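 active means activation above the mean activation of all test compounds in the run plus 3 SD, cut at about 38% in these data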
#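 Test system: RD-HGA16 (CHO) cells co-expressing Gα16 and hTAAR1; dosing: one-point dosing at 3 µM (nominal); timing: 17-24 h seeding, 75 min 37 °C dye, 30 min RT; signal: kinetic Fluo-8 calcium fluorescence; read-out basis: % activation relative to PEA EC100 response; controls: DMSO and PEA EC100; replicates: n 1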
# OX1R antag-2: blocks the human orexin 1 receptor; O43613; inhibition, % at 6.6 µM; 330,000 compounds, 1.8% hits; OX1R-expressing cells, FRET antagonist read-out; in the data active means inhibition mostly above about 38%, no sharp cut-off; inactive means mostly below about 40%;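 further: 0% = agonist challenge alone and 100% = reference antagonist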
# CHO parental Ca: signal in parental CHO cells, OX1R antagonist counter-screen; parental CHO-K1, ATP-induced calcium, Fluo-8 fluorescence; 330,000 compounds, 0.63% hits; AID 463079; inhibition, % at 5.6 µM;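 active means inhibition above that plate's mean sample inhibition plus 3 SD, cut at about 26% in these data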;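 further: 0% = ATP-challenged DMSO wells and 100% = DMSO wells without ATP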
#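 Assay system – parental CHO cells · Reagent – ATP stimulus · Detection – intracellular calcium via Fluo-8 no-wash fluorescent dye · Evaluation – percent inhibition of ATP-evoked calcium rise, normalized to controls · Controls – ATP wells versus no-ATP DMSO wells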
# OX1R Ca confirm: confirmation of human orexin 1 receptor antagonists; AID 492963; CHO/OX1R cells, orexin A calcium Fluo-8 fluorescence; 1,100 compounds, 38% hits; inhibition, % at 5 µM; shares compounds with OX1R antag-1; in the data active means inhibition above about 29%;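 further: 0% = agonist challenge alone and 100% = reference antagonist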
# CHO Ca triplic: signal in parental CHO cells, OX1R antagonist counter-screen. shares compounds with OX1R antag-1. parental CHO-K1, ATP-induced calcium, Fluo-8 fluorescence. inhibition, % at 5.6 µM. 1,100 compounds, 9.3% hits;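 active means inhibition above a per-plate limit, the mean inhibition of that plate's test compounds plus 3 SD, cut at about 25% in these data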;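 further: 0% = ATP challenge with DMSO and 100% = DMSO without ATP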
# OX1R HTRF conf: confirmation of human orexin 1 receptor antagonists, HTRF format | shares compounds with OX1R antag-2 | OX1R-expressing cells, HTRF antagonist assay | inhibition, % at 6.6 µM | 1,800 compounds, 49% hits; in the data active means inhibition above about 55%;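 further: CHO cells expressing OX1R stimulated with orexin A at about EC80; 0% = agonist challenge alone and 100% = reference antagonist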
# CHO-K1 HTRF cnt: counter-screen for OX1R antagonists: effect in parental CHO-K1 cells. shares compounds with OX1R antag-2. HTRF counterscreen. inhibition, % at 6.6 µM. 1,800 compounds, 48% hits. AID 493232; in the data active means inhibition above about 17%;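 further: 0% = agonist challenge with vehicle and 100% = vehicle alone without agonist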
# TAAR1 ag conf: confirmation of human TAAR1 agonists. CHO RD-HGA16 TAAR1, Fluo-8 calcium fluorescence; scaled: DMSO 0%, maximal phenethylamine 100%. shares compounds with TAAR1 ag. 2,400 compounds, 82% hits. activation, % at 3 µM;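 active means activation above a cutoff set at the run's mean compound activation plus 3 SD, cut at about 39% in these data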
# Ga16 ag counter: counter-screen for TAAR1 agonists: nonselective agonists in parental cells. shares compounds with TAAR1 ag. CHO-Ga16 parental, Fluo-8 calcium fluorescence; normalized to maximal ATP response, DMSO zero. activation, % at 3 µM. 2,400 compounds, 50% hits. AID 651787;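 active means activation above the run cutoff, the mean activation over all tested wells plus 3 SD, cut at about 12% in these data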;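 further: 0% = DMSO wells and 100% = maximal ATP response on the peak over basal ratio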
# TAAR1 desensitize: counter-screen for human TAAR1 agonists: agonists that desensitize TAAR1; shares compounds with TAAR1 ag; CHO RD-HGA16 hTAAR1, Fluo-8 calcium, beta-PEA response inhibition; inhibition, % at 3 µM; 2,400 compounds, 46% hits;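 active means inhibition above the run cutoff, the mean inhibition of all test compounds plus 3 SD, cut at about 49% in these data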;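 further: beta-PEA stimulus applied at its EC80; loss of beta-PEA calcium signal after compound pretreatment read as receptor desensitization; 0% = DMSO with beta-PEA at EC80 and 100% = DMSO alone without agonist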
# Ga16 nonsel ant: nonselective Ga16 antagonist in TAAR1 agonist counter-screen; shares compounds with TAAR1 ag; CHO-Ga16 ATP-induced calcium, Fluo-8 fluorescence; inhibition, % at 3 µM; 2,400 compounds, 39% hits; AID 651952;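 active means inhibition above the plate's mean compound inhibition plus 3 SD, computed per plate, cut at about 22% in these data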;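 further: 0% = EC80 ATP with DMSO and 100% = DMSO wells without ATP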
# * marks the source's active call; other numbers are inactive results; / = no result given.
SMILES,TAAR1 antagonist,OX1R antag-1,TAAR1 ag,OX1R antag-2,CHO parental Ca,OX1R HTRF conf,CHO-K1 HTRF cnt,others
COc1cc(C)nc(NCc2ccccc2)n1,-1.6,-14.3,3.9,25.6,-7.9,/,/,
CCc1cc(Cn2nc(-c3ccccc3)cc2C(=O)NCCOC)on1,-3.3,-4.9,13.1,10.9,-2.6,/,/,
Cc1cc(C)nc(/N=C(\N)Nc2ccc(F)c([N+](=O)[O-])c2)n1,70.6*,25.1,68.3*,28.6,11.9,/,/,OX1R Ca confirm=39.7*;CHO Ca triplic=8.2;TAAR1 ag conf=62.6*;Ga16 ag counter=38.0*;TAAR1 desensitize=70.0*;Ga16 nonsel ant=39.0*
O=[N+]([O-])c1ccc(N/N=C2\CC3CC=CC23)c([N+](=O)[O-])c1 (stereo not drawn),-7.3,11.9,0.4,82.2*,22.9,25.8,19.4*,
COC(CNC(=O)c1ccc2nc(-c3cccs3)c(-c3cccs3)nc2c1)OC,25.1,0.7,5.5,84.3*,-17.7,42.0,6.5,
CSCC(=O)N1CCCC(CNC(=O)c2ccccc2Cl)C1 (stereo not drawn),-6.7,22.4,1.4,9.1,-1.9,/,/,OX1R Ca confirm=6.6;CHO Ca triplic=-13.7
O=C(/C=C/c1ccc([N+](=O)[O-])cc1)NCc1cccnc1,-0.5,-3.4,5.1,104.3*,2.6,35.5,36.3*,
CN1C(=O)C(C)(C)c2cc(S(=O)(=O)N3CCCC3C(=O)NCc3ccc(F)cc3)ccc21 (stereo not drawn),-3.2,-28.5,3.0,78.5*,-14.9,20.2,-3.8,
COc1ccc(C(=O)NC(=S)Nc2ccc(S(N)(=O)=O)cc2)cc1,10.8,1.3,0.3,1.6,-1.5,/,/,
Cc1ccc(C(=O)Nn2cnnc2)cc1S(=O)(=O)N1CCOCC1,-29.1,-4.9,0.0,86.5*,-2.0,13.1,-7.0,
O=C(CCNC(=O)C1CCN(S(=O)(=O)c2ccccc2)CC1)NCc1ccccc1Cl,-26.0,-14.6,4.1,10.4,-13.2,/,/,
NNC(=S)NCCc1ccccc1,/,-17.5,/,20.9,-22.4,/,/,Ga16 ag counter=-0.4;Ga16 nonsel ant=4.2
Cc1cccc2sc(NC(=O)CCNS(=O)(=O)c3cccs3)nc12,29.6,31.4,18.4,38.6,20.3,/,/,OX1R Ca confirm=17.1;CHO Ca triplic=3.6
O=C(c1ccc([N+](=O)[O-])cc1[N+](=O)[O-])N1CCCC1,-16.4,-14.9,9.1,111.9*,0.6,41.0,45.9*,
CC(C)Cn1c(N)c(C(=O)COC(=O)c2ccc([N+](=O)[O-])o2)c(=O)n(C)c1=O,-2.5,-18.2,8.2,80.7*,-10.7,30.1,24.5*,
N=c1c(C(=O)NCc2ccccc2)cc2c(=O)n3ccccc3nc2n1Cc1ccco1,13.1,-16.4,0.1,78.0*,-25.1,32.0,11.4,
S=c1[nH]nc2nnc3ccccc3n12,-6.8,-10.8,-0.1,85.3*,1.6,88.0*,79.0*,
COc1cc2c(cc1OC)-c1c(OC)c(OC)cc3ccnc(c13)C2=O,-7.1,-10.9,13.8,79.6*,-6.8,46.5,26.0*,
O=C(NN1CCN(Cc2ccccc2)CC1)c1ccc(N2CCOCC2)c([N+](=O)[O-])c1,-1.5,-16.4,8.7,32.1,-6.5,/,/,
Cc1ccc(O)c(NC(=O)c2noc3c2CCc2ccccc2-3)c1,-14.0,30.7,3.8,66.6,-15.2,/,/,OX1R Ca confirm=20.6;CHO Ca triplic=3.7
Cc1cc(C)nc(/N=C(\N)Nc2ccc(SC(F)F)cc2)n1,94.6*,34.6,101.9*,13.0,17.6,/,/,OX1R Ca confirm=63.8*;CHO Ca triplic=20.6;TAAR1 ag conf=98.6*;Ga16 ag counter=63.1*;TAAR1 desensitize=98.3*;Ga16 nonsel ant=69.4*
Cc1ccccc1-n1nc(C(=O)O)c(C)c(C#N)c1=O,0.1,-13.3,15.1,100.8*,2.5,50.2,35.6*,
COCCNC(=O)C1(C)CCCN(C(=O)c2ccccc2C(F)(F)F)C1 (stereo not drawn),-18.5,/,0.4,/,/,/,/,
CCOC(=O)C1CCN(C(=O)COC(=O)/C=C/c2ccc([N+](=O)[O-])cc2)CC1,1.2,8.7,3.8,26.4,-3.9,/,/,
Cc1cc(NC(=O)COC(=O)c2oc3c(ccc4ccccc43)c2C)no1,-0.9,-7.3,3.4,9.9,-5.7,/,/,
SMILES,TAAR1 antagonist,OX1R antag-1,TAAR1 ag,OX1R antag-2,CHO parental Ca,OX1R HTRF conf,CHO-K1 HTRF cnt,others
O=C(O)CCNc1ccc(NCCC(=O)O)c2c1C(=O)c1ccccc1C2=O,-13.5,-9.2,1.5,104.3*,6.3,61.3*,86.1*,
COC(=O)c1ccc(NC(=S)NNC(=O)c2ccccc2)cc1,-12.9,27.9,0.2,6.7,-10.1,/,/,OX1R Ca confirm=3.6;CHO Ca triplic=6.5
Fc1ccc(-c2cc(C(F)(F)C(F)F)[nH]n2)cc1,74.9*,27.1,81.4*,8.7,10.0,/,/,OX1R Ca confirm=37.2*;CHO Ca triplic=18.9;TAAR1 ag conf=91.4*;Ga16 ag counter=53.4*;TAAR1 desensitize=73.6*;Ga16 nonsel ant=39.2*
COc1ccc(C(C(=O)NCC2CCCO2)N(Cc2ccccc2)C(=O)c2snc(C(N)=O)c2N)cc1OC (stereo not drawn),21.4,-16.8,12.1,23.3,-10.1,/,/,
CCC(=O)Nc1cccc(-c2nc3ncccc3o2)c1C,9.2,-18.0,0.5,4.0,-10.3,/,/,
Cc1c(CCOC(=O)c2cc([N+](=O)[O-])cc([N+](=O)[O-])c2)sc[n+]1CCCCS(=O)(=O)[O-],-17.9,-4.1,4.7,173.9*,-2.5,72.0*,84.9*,
Cc1ccc(S(=O)(=O)N2CCN(CC(=O)Nc3ccc(N4CCOCC4)cc3)CC2)cc1C,15.3,-6.4,1.4,4.3,-11.7,/,/,
O=C(Cn1cccc1C(=O)c1ccccc1)NCCC1=CCCCC1,1.7,-35.8,4.6,97.6*,-14.7,22.6,2.3,
CN(CC(=O)Nc1ccc(Cl)c(C(F)(F)F)c1)CC(=O)NC1CCCCC1,/,37.5,/,10.7,-4.7,/,/,OX1R Ca confirm=-22.4;CHO Ca triplic=0.4
CCN1C(=O)/C(=C/C=C2\N(CC)c3cc(S(=O)(=O)N(C)C)ccc3N2c2ccccc2)SC1=S,36.3,30.2,61.8*,15.2,14.6,/,/,OX1R Ca confirm=71.8*;CHO Ca triplic=68.0*;TAAR1 ag conf=48.4*;Ga16 ag counter=56.4*;TAAR1 desensitize=71.9*;Ga16 nonsel ant=77.6*

# Screening results deposited in PubChem by The Scripps Research Institute Molecular Screening Center.
